The results in this text go back to ChEMBL document CHEMBL1275290, “4-Aminoquinoline derived antimalarials: synthesis, antiplasmodial activity and heme polymerization inhibition studies” (Eur J Med Chem, 2010).

The nature of test [1]: Inhibition of beta-hematin polymerization by UV spectrophotometry based BHIA assay relative to untreated hemin control. It counts as functional. An outline of the steps: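 IC50 expressed as millimolar equivalents of compound relative to hemin needed to block beta-hematin formation by 50%. Triplicate readings converted to percent inhibition versus drug-free hemozoin control; IC50 from sigmoidal dose-response non-linear regression. Means ± SD from at least three experiments in duplicate.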

Test [2] is described as follows: Binding affinity to hematin measured as association constant for 1:1 (hematin-compound) complex formation at pH 7.5. An outline of the steps:
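Spectrophotometric titration of hematin with compound in 40% aqueous DMSO, 20 mM HEPES, pH 7.5, 25 °C; hematin held in monomeric state. Association constant for 1:1 compound:hematin complex; means ± SD from at least three experiments in duplicate.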

Test [3] has as its system Plasmodium falciparum. Put plainly: Resistance index, ratio of IC50 for chloroquine-resistant Plasmodium falciparum Dd2 to IC50 for chloroquine-sensitive Plasmodium falciparum D6. It counts as functional. An outline of the steps:
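Ratio of Dd2 IC50 to D6 IC50, each from the 72 h SYBR Green I growth assay (0.2% parasitemia, 2% hematocrit, RPMI-1640 + 0.5% Albumax II), triplicate, IC50 from variable-slope sigmoidal fits.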

For test [4], the system named is Plasmodium falciparum. Put plainly: Antimalarial activity against chloroquine-sensitive Plasmodium falciparum D6 after 72 hrs by SYBR Green I fluorescence based method. Conditions: D6, 72 h. The test is classed as functional, organism-based. The essentials:
(§1)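 Asynchronous continuous P. falciparum cultures diluted with uninfected erythrocytes in RPMI-1640 + 0.5% Albumax II to 0.2% parasitemia, 2% hematocrit. Compounds from 10 mM DMSO stock diluted in medium (0.1 nM–100 range). 72 h incubation under standard culture conditions; SYBR Green I fluorescence read (ex 497/em 520 nm). Triplicate experiments; IC50 from variable-slope sigmoidal dose–response fits.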

Test [5] relates to Plasmodium falciparum. The test is described as follows: Antimalarial activity against chloroquine-resistant Plasmodium falciparum Dd2 after 72 hrs by SYBR Green I fluorescence based method. It counts as functional, organism-based. Particulars: Dd2, 72 h. An outline of the steps: as §1

As for `S=C(NCCCNc1ccnc2cc(Cl)ccc12)N1CCOCC1`, the IC50 worked out at 0.34 mMequiv in test [1], 180 nM in test [4] and 556 nM in test [5]. In test [2], this molecule registered a log Ks of 4.94. Moreover, the “Ratio IC50” value in test [3] is on record as 3.08.
The matching figures for `S=C(NCCCNc1ccnc2cc(Cl)ccc12)N1CCCCC1`: 0.29 mMequiv, 104 nM, 104 nM, 5.24 and 0.99.
For `S=C(NCCCNc1ccnc2cc(Cl)ccc12)N1CCN(c2ccccc2)CC1`, in that order: 0.17 mMequiv, 28.7 nM, 50.5 nM, 5.37 and 1.76.
For `S=C(NCCCNc1ccnc2cc(Cl)ccc12)Nc1ccc(Cl)cc1`, the IC50 was 0.48 mMequiv in test [1] and 234 nM in test [4]. Also, the log Ks in test [2] is 4.23.
Regarding `CC(C)N(C(=S)NCCCNc1ccnc2cc(Cl)ccc12)C(C)C`, the IC50 in test [1] is 0.33 mMequiv; in test [4], 161 nM; in test [5] it was 202 nM. This molecule also returned a log Ks in test [2] of 4.95. Further, the “Ratio IC50” value in test [3] was 1.25.
As to `CN(C)C(=S)NCCCNc1ccnc2cc(Cl)ccc12`, the IC50 in test [1] is 0.55 mMequiv; in test [4] it was 140 nM. The same molecule gave a log Ks in test [2] of 4.87.
For `CN1CCN(C(=S)NCCCNc2ccnc3cc(Cl)ccc23)CC1`, the IC50 in test [1] amounted to 0.35 mMequiv; in test [4], 59.1 nM; in test [5], 68.4 nM. The same molecule returned a log Ks in test [2] of 4.98. Moreover, the “Ratio IC50” value in test [3] amounted to 1.16.
The matching figures for `S=C(NCCCNc1ccnc2cc(Cl)ccc12)NC1CC1`: 0.11 mMequiv, 23.9 nM, 14.1 nM, 5.67 and 0.59.
The matching figures for `S=C(NCCCNc1ccnc2cc(Cl)ccc12)NCCCNc1ccnc2cc(Cl)ccc12`: 0.27 mMequiv, 128 nM, 280 nM, 5.38 and 2.18.
As to `S=C(NCCCNc1ccnc2cc(Cl)ccc12)N1CCCC1`, the IC50 was 0.35 mMequiv in test [1], 128 nM in test [4] and 142 nM in test [5]. For the same molecule, in test [2], the log Ks came to 4.98. The “Ratio IC50” value in test [3] stood at 1.11.
Consider `CNC(=S)NCCCNc1ccnc2cc(Cl)ccc12`, for which the IC50 turned out to be 0.66 mMequiv in test [1], 177 nM in test [4] and 213 nM in test [5]. In test [2], this molecule yielded a log Ks of 4.57. Also, the “Ratio IC50” value in test [3] came to 1.2.
For `CCN(CC)C(=S)NCCCNc1ccnc2cc(Cl)ccc12`, in that order: 0.15 mMequiv, 103 nM, 125 nM, 5.34 and 1.21.
For `S=C(NCCCNc1ccnc2cc(Cl)ccc12)N1CCNCC1`, in that order: 0.69 mMequiv, 333 nM, 778 nM, 4.46 and 2.33.
With `CCN(CC)CCCC(C)Nc1ccnc2cc(Cl)ccc12` (configuration not stated) [CHLOROQUINE], the IC50 in test [1] amounted to 0.17 mMequiv.
